Measurements published in ChEMBL document CHEMBL1687794, “Phenotypic and biochemical comparison of the carbapenem-hydrolyzing activities of five plasmid-borne AmpC β-lactamases” (2010).
Converted amounts (≈) assume the structure as drawn.

What was measured:
[1] = Activity of Beta-lactamase FOX-1
Method in brief: (§1)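 Enzyme source: AmpC genes cloned without native promoter under lacZ control, expressed in E. coli TOP10, purified (FOX-1 by two Q-Sepharose steps, bis-Tris pH 6.8 then Tris-HCl pH 9). Hydrolysis monitored spectrophotometrically at 30°C in 100 mM sodium phosphate pH 7.0 with cephaloridine, ertapenem, imipenem or meropenem. kcat from initial rates at saturating substrate ([S] = 100 × Km).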

[2] = Activity of Beta-lactamase DHA-1; method in brief: as §1
[3] = Activity of Beta-lactamase ACT-1; method in brief: as §1
[4] = Ratio of Kcat to Km for Beta-lactamase FOX-1
Method in brief: (§2)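 Purified TOP10-expressed AmpC enzymes, assayed spectrophotometrically at 30°C, 100 mM sodium phosphate pH 7.0. Cephaloridine Km and kcat from initial rates via Eadie-Hofstee linearization. For imipenem, Ki replaced Km, measured against cephaloridine as reporter substrate. kcat from initial rates at saturating substrate ([S] = 100 × Km) using undiluted enzyme extract. Efficiency taken as kcat/Km.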

[5] = Ratio of Kcat to Km for Beta-lactamase ACC-1; method in brief: as §2
[6] = Ratio of Kcat to Km for Beta-lactamase AmpC-B2; method in brief: as §2
[7] = Ratio of Kcat to Km for Beta-lactamase DHA-1; method in brief: as §2
[8] = Ratio of Kcat to Km for Beta-lactamase CMY-2; method in brief: as §2
[9] = Ratio of Kcat to Km for Beta-lactamase ACT-1; method in brief: as §2
[10] = Activity of Beta-lactamase ACC-1
Method in brief: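 ACC-1 cloned without its native promoter behind the lacZ promoter, expressed in E. coli TOP10 and purified. Ki, Km and kcat measured by UV spectrophotometry at 30°C in 100 mM sodium phosphate pH 7.0. Cephaloridine Km/kcat from initial rates by Eadie-Hofstee analysis. Imipenem Ki measured against cephaloridine reporter substrate; kcat from initial rates at [S] = 100 × Km.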

[11] = Activity of Beta-lactamase AmpC-B2; method in brief: as §1
[12] = Activity of Beta-lactamase CMY-2; method in brief: as §1
[13] = tested on: Escherichia coli; assay: Antimicrobial activity against Escherichia coli TOP10 transformed with Escherichia coli ECB2 plasmid carrying CMY-2 by agar dilution method; format: functional
Method in brief: (§3)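 Agar dilution MICs on Mueller-Hinton agar, 10^4 CFU per spot, read by CLSI guidelines. Strains are wild-type E. coli TOP10, with or without a cloned ampC gene (native promoter removed, lacZ promoter-driven). Antibiotics tested: cefoxitin, cefuroxime, cefotaxime, ceftazidime, cefepime, imipenem, ertapenem, meropenem.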

[14] = tested on: Escherichia coli; assay: Antimicrobial activity against OmpC/OmpF porin deficient Escherichia coli HB4 by agar dilution method; format: functional
Method in brief: (§4)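 Agar dilution on Mueller-Hinton agar, inoculum 10^4 CFU per spot, interpreted per CLSI. Host is E. coli HB4, which lacks OmpC and OmpF, with or without a cloned ampC gene under the lacZ promoter. Panel: cefoxitin, cefuroxime, cefotaxime, ceftazidime, cefepime, imipenem, ertapenem, meropenem.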

[15] = tested on: Escherichia coli; assay: Antimicrobial activity against OmpC/OmpF porin deficient Escherichia coli HB4 transformed with Escherichia coli EC-6 plasmid carrying AmpC-B2 by agar dilution method; format: functional; method in brief: as §4
[16] = tested on: Escherichia coli; assay: Antimicrobial activity against OmpC/OmpF porin deficient Escherichia coli HB4 transformed with Escherichia coli ECB-1 plasmid carrying ACC-1 by agar dilution method; format: functional; method in brief: as §4
[17] = tested on: Escherichia coli; assay: Antimicrobial activity against OmpC/OmpF porin deficient Escherichia coli HB4 transformed with Escherichia coli pGLK-1 plasmid carrying FOX-1 by agar dilution method; format: functional; method in brief: as §4
[18] = tested on: Escherichia coli; assay: Antimicrobial activity against OmpC/OmpF porin deficient Escherichia coli HB4 transformed with Escherichia coli DH10B plasmid carrying DHA-1 by agar dilution method; format: functional; method in brief: as §4
[19] = tested on: Escherichia coli; assay: Antimicrobial activity against OmpC/OmpF porin deficient Escherichia coli HB4 transformed with Enterobacter asburiae CIP 105006 plasmid carrying ACT-1 by agar dilution method; format: functional; method in brief: as §4
[20] = tested on: Escherichia coli; assay: Antimicrobial activity against Escherichia coli TOP10 transformed with Escherichia coli EC-6 plasmid carrying AmpC-B2 by agar dilution method; format: functional; method in brief: as §3
[21] = tested on: Escherichia coli; assay: Antimicrobial activity against Escherichia coli TOP10 transformed with Escherichia coli ECB-1 plasmid carrying ACC-1 by agar dilution method; format: functional; method in brief: as §3
[22] = tested on: Escherichia coli; assay: Antimicrobial activity against Escherichia coli TOP10 transformed with Escherichia coli DH10B plasmid carrying DHA-1 by agar dilution method; format: functional; method in brief: as §3
[23] = tested on: Escherichia coli; assay: Antimicrobial activity against Escherichia coli TOP10 transformed with Enterobacter asburiae CIP 105006 plasmid carrying ACT-1 by agar dilution method; format: functional; method in brief: as §3
[24] = tested on: Escherichia coli; assay: Antimicrobial activity against Escherichia coli TOP10 by agar dilution method
[25] = tested on: Escherichia coli; assay: Antimicrobial activity against OmpC/OmpF porin deficient Escherichia coli HB4 transformed with Escherichia coli ECB2 plasmid carrying CMY-2 by agar dilution method; format: functional; method in brief: as §4
[26] = tested on: Escherichia coli; assay: Antimicrobial activity against Escherichia coli TOP10 transformed with Escherichia coli pGLK-1 plasmid carrying FOX-1 by agar dilution method; format: functional; method in brief: as §3

Row | Compound | MIC [13] | MIC [14] | MIC [15] | MIC [16] | MIC [17] | MIC [18] | MIC [19] | MIC [20] | MIC [21] | MIC [22] | MIC [23] | MIC [24] | MIC [25] | MIC [26] | further results
1 | O=C(Cc1cccs1)N[C@@H]1C(=O)N2C(C(=O)[O-])=C(C[n+]3ccccc3)CS[C@H]12 | – | – | – | – | – | – | – | – | – | – | – | – | – | – | Km [1]: 630 µM; kcat [1]: 228 s⁻¹; Km [2]: 330 µM; kcat [2]: 196 s⁻¹; Km [3]: 420 µM; kcat [3]: 481 s⁻¹; kcat/Km [4]: 360000 M⁻¹ s⁻¹; kcat/Km [5]: 330000 M⁻¹ s⁻¹; kcat/Km [6]: 250000 M⁻¹ s⁻¹; kcat/Km [7]: 595000 M⁻¹ s⁻¹; kcat/Km [8]: 3.3e+06 M⁻¹ s⁻¹; kcat/Km [9]: 1.14e+06 M⁻¹ s⁻¹; Km [10]: 420 µM; kcat [10]: 140 s⁻¹; Km [11]: 950 µM; kcat [11]: 240 s⁻¹; Km [12]: 125 µM; kcat [12]: 412 s⁻¹
2 | CO/N=C(\C(=O)N[C@@H]1C(=O)N2C(C(=O)[O-])=C(C[N+]3(C)CCCC3)CS[C@H]12)c1csc(N)n1 [CEFEPIME] | 1 µg/mL (≈ 2.08 µM) | 1 µg/mL (≈ 2.08 µM) | 1 µg/mL (≈ 2.08 µM) | 4 µg/mL (≈ 8.32 µM) | 8 µg/mL (≈ 16.6 µM) | 2 µg/mL (≈ 4.16 µM) | 4 µg/mL (≈ 8.32 µM) | 0.06 µg/mL (≈ 0.125 µM) | 0.125 µg/mL (≈ 0.26 µM) | 0.064 µg/mL (≈ 0.133 µM) | 0.25 µg/mL (≈ 0.52 µM) | 0.06 µg/mL (≈ 0.125 µM) | – | – | –
3 | CO/N=C(\C(=O)N[C@@H]1C(=O)N2C(C(=O)O)=C(COC(C)=O)CS[C@H]12)c1csc(N)n1 [CEFOTAXIME] | 128 µg/mL (≈ 281 µM) | 4 µg/mL (≈ 8.78 µM) | 4 µg/mL (≈ 8.78 µM) | 4 µg/mL (≈ 8.78 µM) | 32 µg/mL (≈ 70.3 µM) | 128 µg/mL (≈ 281 µM) | 64 µg/mL (≈ 141 µM) | 0.5 µg/mL (≈ 1.1 µM) | 1 µg/mL (≈ 2.2 µM) | 8 µg/mL (≈ 17.6 µM) | 64 µg/mL (≈ 141 µM) | 0.06 µg/mL (≈ 0.132 µM) | 256 µg/mL (≈ 562 µM) | 16 µg/mL (≈ 35.1 µM) | –
4 | CO[C@@]1(NC(=O)Cc2cccs2)C(=O)N2C(C(=O)O)=C(COC(N)=O)CS[C@@H]21 [CEFOXITIN] | 128 µg/mL (≈ 299 µM) | 256 µg/mL (≈ 599 µM) | 512 µg/mL (≈ 1200 µM) | 256 µg/mL (≈ 599 µM) | > 512 µg/mL | > 512 µg/mL | > 512 µg/mL | 128 µg/mL (≈ 299 µM) | 2 µg/mL (≈ 4.68 µM) | 32 µg/mL (≈ 74.9 µM) | 512 µg/mL (≈ 1200 µM) | 2 µg/mL (≈ 4.68 µM) | > 512 µg/mL | 512 µg/mL (≈ 1200 µM) | –
5 | CC(C)(O/N=C(\C(=O)N[C@@H]1C(=O)N2C(C(=O)[O-])=C(C[n+]3ccccc3)CS[C@H]12)c1csc(N)n1)C(=O)O [CEFTAZIDIME] | 256 µg/mL (≈ 468 µM) | 4 µg/mL (≈ 7.32 µM) | 8 µg/mL (≈ 14.6 µM) | 16 µg/mL (≈ 29.3 µM) | 512 µg/mL (≈ 937 µM) | 256 µg/mL (≈ 468 µM) | > 512 µg/mL | 1 µg/mL (≈ 1.83 µM) | 8 µg/mL (≈ 14.6 µM) | 64 µg/mL (≈ 117 µM) | 128 µg/mL (≈ 234 µM) | 0.06 µg/mL (≈ 0.11 µM) | > 512 µg/mL | 64 µg/mL (≈ 117 µM) | –
6 | CO/N=C(\C(=O)N[C@@H]1C(=O)N2C(C(=O)O)=C(COC(N)=O)CS[C@H]12)c1ccco1 [CEFUROXIME] | 128 µg/mL (≈ 302 µM) | 32 µg/mL (≈ 75.4 µM) | 512 µg/mL (≈ 1210 µM) | 128 µg/mL (≈ 302 µM) | > 512 µg/mL | > 512 µg/mL | > 512 µg/mL | 128 µg/mL (≈ 302 µM) | 1 µg/mL (≈ 2.36 µM) | 128 µg/mL (≈ 302 µM) | 512 µg/mL (≈ 1210 µM) | 1 µg/mL (≈ 2.36 µM) | > 512 µg/mL | 256 µg/mL (≈ 603 µM) | –
7 | C[C@@H](O)[C@H]1C(=O)N2C(C(=O)O)=C(S[C@@H]3CN[C@H](C(=O)Nc4cccc(C(=O)O)c4)C3)[C@H](C)[C@H]12 [ERTAPENEM] | 0.064 µg/mL (≈ 0.135 µM) | 1 µg/mL (≈ 2.1 µM) | 2 µg/mL (≈ 4.21 µM) | 2 µg/mL (≈ 4.21 µM) | 4 µg/mL (≈ 8.41 µM) | 16 µg/mL (≈ 33.6 µM) | 256 µg/mL (≈ 538 µM) | 0.064 µg/mL (≈ 0.135 µM) | 0.006 µg/mL (≈ 0.0126 µM) | 0.012 µg/mL (≈ 0.0252 µM) | 0.016 µg/mL (≈ 0.0336 µM) | 0.006 µg/mL (≈ 0.0126 µM) | 256 µg/mL (≈ 538 µM) | 0.032 µg/mL (≈ 0.0673 µM) | –
8 | C[C@@H](O)[C@H]1C(=O)N2C(C(=O)O)=C(SCCNC=N)C[C@H]12 [IMIPENEM ANHYDROUS] | 0.5 µg/mL (≈ 1.67 µM) | – | 0.5 µg/mL (≈ 1.67 µM) | 0.5 µg/mL (≈ 1.67 µM) | 0.5 µg/mL (≈ 1.67 µM) | 2 µg/mL (≈ 6.68 µM) | 16 µg/mL (≈ 53.4 µM) | 0.125 µg/mL (≈ 0.418 µM) | – | – | – | – | 32 µg/mL (≈ 107 µM) | 0.25 µg/mL (≈ 0.835 µM) | Km [1]: 35 µM; kcat [1]: 0.01 s⁻¹; kcat [2]: < 0.001 s⁻¹; Km [3]: 3 µM; kcat [3]: 0.02 s⁻¹; kcat/Km [4]: 300 M⁻¹ s⁻¹; kcat/Km [6]: 2000 M⁻¹ s⁻¹; kcat/Km [8]: 40000 M⁻¹ s⁻¹; kcat/Km [9]: 7000 M⁻¹ s⁻¹; kcat [10]: < 0.001 s⁻¹; Km [11]: 35 µM; kcat [11]: 0.08 s⁻¹; Km [12]: 1 µM; kcat [12]: 0.04 s⁻¹
9 | C[C@@H](O)[C@H]1C(=O)N2C(C(=O)O)=C(S[C@@H]3CN[C@H](C(=O)N(C)C)C3)[C@H](C)[C@H]12 [MEROPENEM] | 0.064 µg/mL (≈ 0.167 µM) | 0.032 µg/mL (≈ 0.0834 µM) | 0.032 µg/mL (≈ 0.0834 µM) | 0.5 µg/mL (≈ 1.3 µM) | 0.75 µg/mL (≈ 1.96 µM) | 1 µg/mL (≈ 2.61 µM) | 4 µg/mL (≈ 10.4 µM) | 0.032 µg/mL (≈ 0.0834 µM) | 0.032 µg/mL (≈ 0.0834 µM) | 0.032 µg/mL (≈ 0.0834 µM) | 0.032 µg/mL (≈ 0.0834 µM) | 0.032 µg/mL (≈ 0.0834 µM) | 8 µg/mL (≈ 20.9 µM) | 0.125 µg/mL (≈ 0.326 µM) | –
